Bioassay records as filed in PubChem.
TRPC6 inhibitor: mouse TRPC6 channel inhibition; Q61143; HEK293-TRPC6, membrane potential dye, ACh-evoked depolarization; active compounds read low; B-score at 10 µM; hit rate 1.1% among 310,000; AID 2553;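 active = B-score under library mean minus 3 SD, initial fluorescence not abnormally high, positive integrated signal ratio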;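 note: B-score derived from integrated fluorescence ratio over the kinetic read; more negative B-score means stronger inhibition of depolarization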
Target sequence (Q61143 whole entry, looked up): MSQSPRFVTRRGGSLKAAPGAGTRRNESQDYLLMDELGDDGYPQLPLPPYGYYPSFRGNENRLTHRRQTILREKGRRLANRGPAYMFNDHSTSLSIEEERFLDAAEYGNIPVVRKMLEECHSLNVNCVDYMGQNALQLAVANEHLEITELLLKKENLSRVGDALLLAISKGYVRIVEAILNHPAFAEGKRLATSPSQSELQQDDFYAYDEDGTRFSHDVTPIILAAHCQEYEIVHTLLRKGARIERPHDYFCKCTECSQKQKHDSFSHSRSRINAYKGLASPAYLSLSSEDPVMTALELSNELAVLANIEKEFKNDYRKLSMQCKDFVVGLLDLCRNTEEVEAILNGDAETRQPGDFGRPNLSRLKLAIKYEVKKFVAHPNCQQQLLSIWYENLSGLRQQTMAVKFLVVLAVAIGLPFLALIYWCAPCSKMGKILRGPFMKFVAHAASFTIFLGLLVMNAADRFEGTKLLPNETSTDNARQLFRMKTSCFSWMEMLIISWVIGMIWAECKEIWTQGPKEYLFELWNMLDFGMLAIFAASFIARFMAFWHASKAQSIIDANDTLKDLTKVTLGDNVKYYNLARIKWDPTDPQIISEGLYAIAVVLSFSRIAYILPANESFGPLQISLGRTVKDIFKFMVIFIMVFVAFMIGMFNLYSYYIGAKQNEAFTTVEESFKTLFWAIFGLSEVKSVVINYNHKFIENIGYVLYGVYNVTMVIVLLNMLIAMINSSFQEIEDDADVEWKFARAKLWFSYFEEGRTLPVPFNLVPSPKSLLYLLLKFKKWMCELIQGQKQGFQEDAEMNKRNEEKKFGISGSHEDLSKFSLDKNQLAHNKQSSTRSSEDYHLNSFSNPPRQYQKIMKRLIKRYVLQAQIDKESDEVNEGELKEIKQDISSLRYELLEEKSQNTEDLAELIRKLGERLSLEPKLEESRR
TRPC4 inh: inhibitors of mouse TRPC4 channel | Q9QUQ5 | HEK293 TRPC4beta/mu-opioid, DAMGO-evoked Fluo4 calcium flux; active compounds read low | B-score at 10 µM | hit rate 0.39% among 300,000 | AID 2247;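 active = B-score over 3 SD under the library average, no early fluorescence shift, positive overall ratio signal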
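Material: HEK293 cells with stable TRPC4beta plus mu-opioid receptor expression; probe or stimulus: DAMGO in two steps, submaximal then maximal; technique: Fluo4 calcium fluorescence by kinetic imaging, 5 s 1 Hz baseline; measure: integrated fluorescence ratio relative to baseline, converted to per-well B score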
TRPC4 agonist: opens the mouse TRPC4 cation channel | HEK293 TRPC4beta/mu-opioid, Fluo4 calcium fluorescence; active compounds read high | B-score at 10 µM | hit rate 0.49% among 310,000;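 active = B-score above 5 SD of library B-scores, and initial fluorescence ratio not above library mean plus 5 SD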;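 note: positive B-score marks a calcium rise read as TRPC4 activation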
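Assay system: HEK293 stable line with TRPC4beta plus mu-opioid receptor. Times: dye 45 min RT, read 110 s. Measured by: kinetic Fluo4 calcium fluorescence. Measure: B score of integrated ratio. Controls: assay buffer as low control, maximal DAMGO as high control.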
TRPC4 potent: TRPC4 (mouse) allosteric potentiation; Q9QUQ5; HEK293 TRPC4beta/mu-opioid, DAMGO EC20, Fluo-4 Ca2+ flux; active compounds read high; B-score at 10 µM; hit rate 0.42% among 310,000; AID 2227;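 active = B-score of calcium response area above 5 SD of library B-scores, with initial fluorescence ratio within 5 SD of library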;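 note: B-score of integrated fluorescence ratio over time as area under calcium response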
TRPC6 activator: mouse TRPC6 channel activation. HEK293-TRPC6 membrane potential dye fluorescence; active compounds read high. hit rate 0.13% among 310,000. B-score at 10 µM. Q61143. AID 2550;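 active = B-score of the integrated fluorescence ratio above library mean plus 3 SD, and starting fluorescence ratio within library mean plus 5 SD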;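 note: higher score means more depolarization so channel activation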
TRPC4 sel inh 2: second check of whether TRPC6 inhibitors also affect mouse TRPC4; shares compounds with TRPC6 inhibitor; HEK293 TRPC4/MOR, membrane potential dye fluorescence; channel activated by saturating DAMGO dose; inhibition, % at 10 µM; hit rate 42% among 920;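 active = compounds whose fluorescence signal differed from control wells by over 3 SD, either direction, in both duplicate plates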
TRPC4 spec: mouse TRPC4 off-target activity of TRPC6 inhibitors; shares compounds with TRPC6 inhibitor; hit rate 61% among 920; activity change, negative = inhibition, % at 10 µM; HEK293 TRPC4/mu-opioid, membrane potential fluorescence;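 active = rise or fall in signal beyond 3 SD of buffer-only wells in both replicate plates, either sign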;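 note: integrated kinetic ratio of fluorescence range over baseline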
HEK293 MPD ctr 2-1: parental HEK293 nonspecific activity of TRPC6 inhibitors, second screen. AID 2779. signal change vs control, % at 10 µM. shares compounds with TRPC6 inhibitor. hit rate 31% among 920. parental HEK293 membrane potential dye fluorescence; maximal acetylcholine challenge after compound addition;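 active = membrane potential signal moving either way by over 3 SD of the maximum-effect control, in both duplicate plates, meaning non-specific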
HEK293 MPD ctr-1: parental HEK293 nonspecific activity of TRPC6 inhibitors. shares compounds with TRPC6 inhibitor. parental HEK293 membrane potential dye fluorescence. membrane potential signal change, % at 10 µM. hit rate 60% among 920;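 active = membrane potential signal shifting up or down by more than 3 SD of buffer-only wells, on both duplicate plates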
HEK293 MPD ctr-2: parental HEK293 nonspecific activity of TRPC6 modulators; shares compounds with TRPC6 inhibitor; membrane potential dye fluorescence; membrane potential signal change, % at 10 µM; hit rate 51% among 2,400; AID 488924;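 active = membrane potential signal moves up or down beyond 5 SD from buffer-only wells, on both duplicate plates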
HEK293 MPD ctr 2-2: parental HEK293 nonspecific activity of TRPC6 modulators, second screen; membrane potential dye fluorescence; after compound, maximal acetylcholine stimulation; shares compounds with TRPC6 inhibitor; AID 488926; inhibition, % at 10 µM; hit rate 14% among 2,400;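 active = membrane potential signal drops by more than 5 SD from the mean control signal, in both duplicate plates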;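 note: plate controls were acetylcholine ECmax control wells for no effect and buffer only wells for full effect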
TRPC4/MOR mod: selectivity of TRPC6 modulators against mouse TRPC4 | shares compounds with TRPC6 inhibitor | HEK293 TRPC4/mu-opioid, membrane potential fluorescence | percent change from control (negative = decrease, positive = increase), % at 10 µM | hit rate 69% among 2,400;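 active = membrane potential signal moved up or down beyond 5 SD of buffer control wells, in both duplicate plates, actives on both sides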;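 note: plate controls were assay buffer wells for no effect and DAMGO maximal-effect wells for full effect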
TRPC4 ctr inh 2: second check of whether TRPC6 modulators also affect mouse TRPC4 | hit rate 55% among 2,400 | shares compounds with TRPC6 inhibitor | inhibition, % at 10 µM | HEK293 TRPC4/mu-opioid, membrane potential dye fluorescence; stimulated with maximal-effect DAMGO;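 active = drop in membrane potential signal beyond 5 SD of the control wells in both duplicate plates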;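 note: TRPC4 counter screen for TRPC6 hits run under conditions tuned for TRPC6 not TRPC4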
TRPC6 inh conf: mouse TRPC6 inhibitor confirmation. shares compounds with TRPC6 inhibitor. HEK293-TRPC6, membrane potential dye, ACh-evoked depolarization. inhibition, % at 10 µM. hit rate 43% among 3,300. AID 488960;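 active = fluorescence ratio falls more than 5 SD below the full-stimulation control mean, in both duplicate runs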;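 note: integrated fluorescence ratio of peak minus minimum over baseline after agonist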
TRPC6 act confirm: mouse TRPC6 activator confirmation; shares compounds with TRPC6 inhibitor; HEK293-TRPC6 membrane potential dye fluorescence, FDSS; activation, % at 10 µM; hit rate 11% among 2,800; AID 488961;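 active = ratio signal rise beyond 5 SD above unstimulated control wells' mean, seen in both duplicate runs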;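 note: plate controls were buffer EC0 wells for no effect and acetylcholine ECmax response for full effect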
* = called active by the depositor; i = inactive; nt = no result shown. This is a sample that favours compounds with a hit; in the whole collection about 2.3% have one here.

SMILES | TRPC6 inhibitor | TRPC4 inh | TRPC4 agonist | TRPC4 potent | TRPC6 activator | HEK293 MPD ctr-2 | HEK293 MPD ctr 2-2 | TRPC4/MOR mod | TRPC4 ctr inh 2 | TRPC6 inh conf | TRPC6 act confirm | others
CN(C)S(=O)(=O)N1CCN(c2ccccc2Cl)CC1 | i | i | i | i | i | nt | nt | nt | nt | nt | nt
COCCn1c(SC(C)C(=O)NCC2CCCO2)nc2sc3c(c2c1=O)CCC3 (stereo unspecified) | i | i | i | i | i | nt | nt | nt | nt | nt | nt
COc1ccc(/C=C(/NC(=O)/C=C/c2ccccc2)C(=O)N2CCOCC2)cc1 | -5.8* | i | i | i | i | i | i | i | i | 42%* | i
CCc1ccc(OCC(=O)Nc2cccc3c2CCCC3)cc1 | -5* | i | i | i | i | i | i | i | i | i | i
CCOc1ccc(C(=O)NCc2ccco2)cc1OC | i | i | i | i | i | nt | nt | nt | nt | nt | nt
N=c1c2c3c(sc2ncn1CCN1CCOCC1)CCCCC3 | i | i | i | i | i | nt | nt | nt | nt | nt | nt
O=C(c1ccc([N+](=O)[O-])cc1)N(Cc1ccc(Cl)cc1)N1C(=O)CCCC1=O | -16* | i | 47* | i | 17* | 390%* | 159%* | 50%* | 45%* | 80%* | 122%*
CCOc1ccccc1CSc1nc2ccccc2[nH]1 | -5.8* | i | i | i | i | i | i | i | i | i | i
CC(=O)Nc1ccc(NC(=O)C2CCCN(S(=O)(=O)c3ccc(-n4cnnn4)cc3)C2)cc1 (stereo unspecified) | -6.6* | i | i | i | i | nt | nt | nt | nt | i | i | TRPC4 sel inh 2=i;TRPC4 spec=i;HEK293 MPD ctr 2-1=i;HEK293 MPD ctr-1=i
CC1CC(C)CN(C(=O)c2ccc3c(c2NCCO)C(=O)c2ccccc2C3=O)C1 (stereo unspecified) | -7* | i | i | i | i | -246%* | i | -45%* | 80%* | 68%* | i
O=C(COc1ccc2c3c(c(=O)oc2c1)CCCC3)NCCCn1ccnc1 | i | i | i | i | i | nt | nt | nt | nt | nt | nt
COc1ccc2[nH]c3c(c2c1)CCNC3c1ccc([N+](=O)[O-])o1 (stereo unspecified) | i | i | i | i | i | nt | nt | nt | nt | nt | nt
CC(=O)Nc1ccc(S(=O)(=O)N(C)CC(=O)OCC(=O)N(C)c2ccccc2)cc1 | i | i | i | i | i | nt | nt | nt | nt | nt | nt
N#Cc1nc(Cc2cccc3ccccc23)oc1NCCN1CCCCC1 | -5.2* | i | i | i | i | 106%* | i | 10%* | 63%* | i | nt
